The source of these data is ChEMBL document CHEMBL4715738, “In Vitro Antibacterial Activity of Curcumin-Polymyxin B Combinations against Multidrug-Resistant Bacteria Associated with Traumatic Wound Infections” (J Nat Prod, 2016).

One data set concerns HaCaT. Kind of data set: Cytotoxicity against human HaCaT cells at 6.1 uM measured after 4 hrs by CyTox 96 nonradioactive assay relative to control. In kind it is cell-based.
Data set [1] concerns Escherichia coli. Nature of the data set: Antibacterial activity against Escherichia coli EC204 harboring NDM-1 assessed as reduction in bacterial growth incubated for 24 hrs in presence of curcumin. The format is functional.
Data set [2] deals with Enterococcus faecium. Kind of data set: Antibacterial activity against vancomycin-resistant Enterococcus faecium OEF42 assessed as reduction in bacterial growth incubated for 24 hrs in presence of curcumin. The format is functional.
Data set [3] concerns Pseudomonas aeruginosa. Nature of the data set: Synergistic antibacterial activity against Pseudomonas aeruginosa PAO1 assessed as fractional inhibitory concentration index measured after 24 hrs in presence of curcumin by checkerboard assay. The format is functional. The method, boiled down: (§1)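 FICI calculated from combination MICs; ≤0.5 taken as synergy and >0.5–4.0 as additive. Where an MIC was not reached, the dilution above the highest concentration tested was used in the calculation. Run in triplicate and reported as means.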

The subject of data set [4] is Stenotrophomonas maltophilia. Nature of the data set: Antibacterial activity against Stenotrophomonas maltophilia SMS01 assessed as reduction in bacterial growth incubated for 24 hrs in presence of curcumin. The format is functional.
Data set [5] has as its system Pseudomonas aeruginosa. Kind of data set: Antibacterial activity against Pseudomonas aeruginosa PA14 assessed as reduction in bacterial growth incubated for 24 hrs in presence of curcumin. The format is functional.
The test system of data set [6] is Streptococcus pyogenes. Nature of the data set: Synergistic antibacterial activity against Streptococcus pyogenes SPY3 assessed as fractional inhibitory concentration index measured after 24 hrs in presence of curcumin by checkerboard assay.
The subject of data set [7] is Staphylococcus aureus. Nature of the data set: Antibacterial activity against vancomycin-intermediate resistant Staphylococcus aureus Mu50 assessed as reduction in bacterial growth incubated for 24 hrs in presence of curcumin. In kind it is functional.
In data set [8] the test system is Stenotrophomonas maltophilia. Nature of the data set: Antibacterial activity against Stenotrophomonas maltophilia NCTC 10258 assessed as reduction in bacterial growth incubated for 24 hrs in presence of curcumin. In kind it is functional.
For data set [9], the system named is Acinetobacter baumannii. Kind of data set: Antibacterial activity against Acinetobacter baumannii AB14 harboring OXA-23 clone 1 assessed as reduction in bacterial growth incubated for 24 hrs in presence of curcumin. The format is functional.
The subject of data set [10] is Acinetobacter baumannii. Nature of the data set: Synergistic antibacterial activity against Acinetobacter baumannii AB14 harboring OXA-23 clone 1 assessed as fractional inhibitory concentration index measured after 24 hrs in presence of curcumin by checkerboard assay. The format is functional. A digest of the protocol: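 FICI was derived from checkerboard MICs. Synergy was defined as FICI ≤ 0.5 and additive as FICI > 0.5−4.0. Where an MIC was not reached, the dilution above the maximum dose was used in the FICI calculation. Experiments were run in triplicate and reported as means.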

In data set [11] the test system is Stenotrophomonas maltophilia. Kind of data set: Antibacterial activity against Stenotrophomonas maltophilia NCTC 10258 assessed as reduction in colony formation at MIC measured after 24 hrs by time kill assay. The format is functional, organism-based. The method, boiled down: (§2)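 Time-kill in Mueller-Hinton 2 broth. Inoculum was a 1/1000 dilution of a 16 h overnight culture, about 10^6 CFU/mL, 10 mL per tube. Arms were each agent alone at ×1 MIC, or the combination at ×1 MIC plus ×0.5 MIC partner. Incubated at 37 °C with continuous agitation for 24 h. Samples taken at 0, 2, 4, 6 and 24 h, serially diluted and plated on IsoSensitest agar for CFU counts.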

Data set [12] relates to Streptococcus pyogenes. Nature of the data set: Synergistic antibacterial activity against Streptococcus pyogenes SPY2 assessed as fractional inhibitory concentration index measured after 24 hrs in presence of curcumin by checkerboard assay. The format is functional. A digest of the protocol:
as §1

In data set [13] the test system is Acinetobacter baumannii. Nature of the data set: Antibacterial activity against Acinetobacter baumannii NCTC 19606 assessed as reduction in bacterial growth incubated for 24 hrs in presence of curcumin. In kind it is functional.
The subject of data set [14] is Streptococcus pyogenes. Nature of the data set: Potentiation of polymyxin B-induced antibacterial activity against Streptococcus pyogenes SPY2 assessed as fold reduction in polymyxin B MIC measured after 24 hrs […] checkerboard assay. The format is functional. A digest of the protocol: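 Polymyxin B MIC measured alone and in combination with curcumin; fold reduction derived from the two MICs. Experiments run in triplicate and reported as mean values.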

The test system of data set [15] is Stenotrophomonas maltophilia. Kind of data set: Bactericidal activity against Stenotrophomonas maltophilia NCTC […] assessed as log reduction in colony forming units at 0.5 fold MIC measured after 24 hrs in presence of polymyxin B at MIC by time kill assay. The format is functional. The method, boiled down:
as §2

Data set [16] concerns Acinetobacter baumannii. Nature of the data set: Antibacterial activity against Acinetobacter baumannii AB16 harboring OXA-23 clone 2 assessed as reduction in bacterial growth incubated for 24 hrs in presence of polymyxin B. In kind it is functional.
Data set [17] has as its system Escherichia coli. Nature of the data set: Potentiation of polymyxin B-induced antibacterial activity against Escherichia coli EC2 harboring CTX-M-15 assessed as fold reduction in polymyxin B MIC measured after 24 hrs […] checkerboard assay. In kind it is functional. The method, boiled down:
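Combination MICs from the checkerboard used for FICI calculation. Where no MIC was reached, the dilution above the top dose was used in the FICI. Run in triplicate; mean values reported.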

In data set [18] the test system is Pseudomonas aeruginosa. Nature of the data set: Bactericidal activity against Pseudomonas aeruginosa ATCC 27853 assessed as log reduction in colony forming units at 0.5 fold MIC measured after 24 hrs in presence of polymyxin B at MIC by time kill assay. The format is functional. The method, boiled down:
as §2

In data set [19] the test system is Pseudomonas aeruginosa. Nature of the data set: Bactericidal activity against Pseudomonas aeruginosa ATCC 27853 assessed as bacterial cell death at 0.5 fold MIC measured after 4 to 6 hrs in presence of polymyxin B at MIC by time kill assay relative to control. The format is functional. The following applies: time 4-6 hrs. A digest of the protocol:
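Time-kill in 10 mL Mueller-Hinton 2 broth, 37 °C with continuous agitation, 24 h. Inoculum was a 1/1000 dilution of a 16 h overnight culture, about 10^6 CFU/mL. Single agents at 1× MIC; combination at 1× MIC polymyxin B plus 0.5× MIC curcumin. Samples at 0, 2, 4, 6 and 24 h were serially diluted and plated on IsoSensitest agar for CFU/mL.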

A further data set has as its system Enterococcus faecalis. Nature of the data set: Potentiation of polymyxin B-induced antibacterial activity against Enterococcus faecalis ATCC 29212 assessed as fold reduction in polymyxin B MIC measured after 24 hrs in presence of polymyxin B by checkerboard assay.
The subject of data set [20] is Pseudomonas aeruginosa. Nature of the data set: Antibacterial activity against Pseudomonas aeruginosa ATCC 27853 assessed as log reduction in colony forming units at 0.5 fold MIC measured after 24 hrs by time kill assay. The format is functional. Conditions: in the assay text read “1 fold MIC” for “0.5 fold MIC”. The method, boiled down:
as §2

The test system of data set [21] is Staphylococcus aureus. Kind of data set: Antibacterial activity against methicillin-resistant Staphylococcus aureus NCTC 12493 assessed as reduction in bacterial colony formation at 0.5 fold MIC measured after 24 hrs by time kill assay. The format is functional, organism-based.
Data set [22] relates to Pseudomonas aeruginosa. Kind of data set: Antibacterial activity against Pseudomonas aeruginosa PA14 assessed as reduction in bacterial growth incubated for 24 hrs in presence of polymyxin B. In kind it is functional.
In data set [23] the test system is Stenotrophomonas maltophilia. Nature of the data set: Potentiation of polymyxin B-induced antibacterial activity against Stenotrophomonas maltophilia SMB07 assessed as fold reduction in polymyxin B MIC measured after 24 hrs in presence of polymyxin B by checkerboard assay. In kind it is functional.
The test system of data set [24] is Stenotrophomonas maltophilia. Kind of data set: Antibacterial activity against Stenotrophomonas maltophilia NCTC 10258 assessed as reduction in bacterial colony formation at 0.5 fold MIC measured after 24 hrs by time kill assay. The format is functional, organism-based. A digest of the protocol: as §2
Data set [25] deals with Staphylococcus aureus. Nature of the data set: Antibacterial activity against vancomycin-intermediate resistant Staphylococcus aureus Mu50 assessed as reduction in bacterial growth incubated for 24 hrs in presence of polymyxin B. In kind it is functional.
The test system of data set [26] is Enterococcus faecium. Kind of data set: Potentiation of polymyxin B-induced antibacterial activity against vancomycin-resistant Enterococcus faecium OEF42 assessed as fold reduction in polymyxin B MIC measured after 24 hrs in presence of polymyxin B by checkerboard assay. The format is functional.
The subject of data set [27] is Pseudomonas aeruginosa. Nature of the data set: Antibacterial activity against Pseudomonas aeruginosa ATCC 27853 assessed as reduction in bacterial growth incubated for 24 hrs in presence of polymyxin B. The format is functional.

Active and inactive are the calls of the source.

The term MIC denotes the least concentration at which growth counts as inhibited. On to `CC[C@H](C)CCCCC(=O)N[C@@H](CCN)C(=O)N[C@H](C(=O)N[C@@H](CCN)C(=O)N[C@H]1CCNC(=O)[C@H]([C@@H](C)O)NC(=O)[C@H](CCN)NC(=O)[C@H](CCN)NC(=O)[C@H](CC(C)C)NC(=O)[C@@H](Cc2ccccc2)NC(=O)[C@H](CCN)NC1=O)[C@@H](C)O.O=S(=O)(O)O`, for which the Activity in the data set on HaCaT was 2%. Also, the minimal inhibitory concentration (MIC) was determined as 0.024 µM with Escherichia coli [1]; 3.1 µM with Enterococcus faecium [2]; 0.024 µM in [4]; 0.012 µM with Pseudomonas aeruginosa [5]; 1.5 µM with Staphylococcus aureus [7]; 0.008 µM in [8]. The minimal inhibitory concentration (MIC) with Acinetobacter baumannii [9] was 0.024 µM; in the data set with Acinetobacter baumannii [13], 0.012 µM. In addition, the “fractional inhibitory concentration index (FICI)” value was 0.031 in the data set with Pseudomonas aeruginosa [3], 0.5 in the data set with Streptococcus pyogenes [6], 0.375 with Acinetobacter baumannii [10] and 0.188 in the data set with Streptococcus pyogenes [12]. Further, the outcome in data set [11] was inactive.

`COc1cc(/C=C/C(=O)CC(=O)/C=C/c2ccc(O)c(OC)c2)ccc1O` [CURCUMIN]: the “fold change (FC)” value (in the data set on Streptococcus pyogenes [14]; in the data set with Escherichia coli [17]; in the data set on Enterococcus faecalis; in [23]; with Enterococcus faecium [26]) was 3 throughout. Besides, the Activity in [15] was above 3 log10CFU/ml; with Pseudomonas aeruginosa [18] it was above 3 log10CFU/ml; with Pseudomonas aeruginosa [19] it was 100%; with Pseudomonas aeruginosa [20], 2 log10CFU/ml. Further, the MIC with Acinetobacter baumannii [16] came out at 22 µM; with Pseudomonas aeruginosa [22], 22 µM; in the data set on Staphylococcus aureus [25], 43 µM; with Pseudomonas aeruginosa [27], 174 µM. In addition, the result (in the data set on Staphylococcus aureus [21]; in [24]) was inactive.
